Compounds with a hit are over-represented: about 2.2% of the library has one in this group of screens.
p97 inhibitor: human p97 ATPase inhibition | inhibition, % at 8 µM | AID 1481 | recombinant p97 ATPase, Kinase-Glo ATP luminescence, 3 h | hit rate 0.42% among 220,000; in the data active = inhibition above about 15%
Hck Nef HTS: human Hck-Nef kinase inhibition; hit rate 0.68% among 220,000; P08631; Recombinant Hck-YEEI plus Nef, Z-Lyte FRET kinase assay; inhibition, % at 20 µM;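 active = Hck-Nef kinase inhibition above about 50%, limit read from the data; inactive = inhibition below that limit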
Calb biofilm kill: mixture kills Candida albicans biofilm cells | hit rate 0.02% among 120,000 | inhibition, % at 7.6 µM | AID 1242 | C. albicans biofilm persisters + clotrimazole, fluorescence viability; primary screen in compound mixtures of four per well;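 note: compounds exposed to preformed 24 h biofilms for 48 h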
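Assay system: C. albicans biofilms / Medium: RPMI/MOPS medium, pH 7.0 / Schedule: biofilm formation 24 h, compound exposure 48 h, 37 °C / Measured by: Alamar Blue fluorescence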
PERK inhibitor: inhibitors of human PERK kinase; inhibition, % at 5.6 µM; hit rate 0.17% among 220,000; CHO PERK-DD fusion, SEAP luminescence translation reporter; Q9NZJ5;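 active = inhibition above the mean inhibition of all tested compounds plus 3 SD, set separately per screening campaign, cut at about 2.9% in these data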;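 note: PERK kinase domain activated by AP20187 dimerizer at 100 nM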
Target sequence (Q9NZJ5 whole entry, looked up, the tested form may be a part): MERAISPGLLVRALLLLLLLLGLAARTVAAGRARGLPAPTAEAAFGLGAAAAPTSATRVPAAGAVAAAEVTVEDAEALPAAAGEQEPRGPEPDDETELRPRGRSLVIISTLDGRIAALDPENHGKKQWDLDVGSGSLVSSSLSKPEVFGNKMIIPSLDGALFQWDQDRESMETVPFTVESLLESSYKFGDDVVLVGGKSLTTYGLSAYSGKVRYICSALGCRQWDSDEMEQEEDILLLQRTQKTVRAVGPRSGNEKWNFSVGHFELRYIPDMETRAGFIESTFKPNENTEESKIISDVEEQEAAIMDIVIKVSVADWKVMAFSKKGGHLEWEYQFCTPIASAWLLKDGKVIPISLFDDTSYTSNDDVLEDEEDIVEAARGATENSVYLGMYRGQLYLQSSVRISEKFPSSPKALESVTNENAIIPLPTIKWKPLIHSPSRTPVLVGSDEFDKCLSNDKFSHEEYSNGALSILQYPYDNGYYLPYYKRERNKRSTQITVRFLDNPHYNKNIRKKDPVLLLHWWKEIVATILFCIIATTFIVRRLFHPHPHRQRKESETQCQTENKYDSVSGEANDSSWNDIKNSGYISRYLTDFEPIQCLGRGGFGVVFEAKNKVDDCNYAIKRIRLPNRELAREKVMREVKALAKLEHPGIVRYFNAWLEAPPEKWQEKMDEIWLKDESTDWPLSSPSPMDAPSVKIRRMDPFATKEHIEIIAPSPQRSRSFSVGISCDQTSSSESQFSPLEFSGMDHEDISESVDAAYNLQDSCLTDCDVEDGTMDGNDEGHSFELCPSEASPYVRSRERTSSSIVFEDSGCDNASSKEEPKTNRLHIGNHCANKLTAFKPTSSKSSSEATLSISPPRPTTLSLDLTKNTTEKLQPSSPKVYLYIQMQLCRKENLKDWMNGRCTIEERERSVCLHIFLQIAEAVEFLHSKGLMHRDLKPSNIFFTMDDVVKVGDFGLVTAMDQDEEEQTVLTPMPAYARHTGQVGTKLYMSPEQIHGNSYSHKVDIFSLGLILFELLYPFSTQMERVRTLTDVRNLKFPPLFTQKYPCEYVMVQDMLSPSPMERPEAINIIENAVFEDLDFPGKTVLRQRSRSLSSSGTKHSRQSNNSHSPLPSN
14-3-3 Bad PPI: disrupts binding of bovine 14-3-3 zeta to phospho-Bad peptide; P63103; TR-FRET 14-3-3zeta/Dy647-pBad peptide displacement, 1 h; inhibition, % at 21.7 µM; hit rate 0.71% among 220,000;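 active = inhibition above about 70%, limit read from the data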
eIF4E-4G inh: inhibitors of eIF4E and eIF4G interaction in translation initiation. P63073+Q04637. TR-FRET eIF4E-eIF4GI(517-606) binding, 2 h. inhibition, % at 21.7 µM. hit rate 0.37% among 220,000. AID 782;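 active = inhibition above about 30%, limit read from the data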
A number is an active result; 0 = inactive; - = no result shown; [ ] = remark or other dose.

SMILES | p97 inhibitor | Hck Nef HTS | Calb biofilm kill | PERK inhibitor | 14-3-3 Bad PPI | eIF4E-4G inh
Cc1ccc(-n2c(=O)c(C#N)cc3c(=O)n4cccc(C)c4nc32)cc1 | 0 | 67.1 | - | 0 | 0 | 0
COc1cccc(-c2csc(/C(C#N)=C/Nc3cc4oc5ccccc5c4cc3OC)n2)c1 | 0 | 0 | 0 | 0 | 0 | 0
CCC(C(=O)Nc1cccc(C(=O)O)c1)c1ccccc1 (stereo not drawn) | 0 | 0 | 0 | 0 | 0 | 0
C=CCc1c(C)nc(-c2ccccc2)nc1N/N=C(\C)c1ccc(N)cc1 | 0 | 0 | 0 | 0 | 74.2[fluorescence artefact?] | 0
CC(C)S(=O)(=O)c1nsc2nc(=O)c(/C=C3\C=Nc4ccccc43)c(N)n12 | 0 | 0 | 0 | 0 | 0 | 0
COc1ccc(NS(=O)(=O)c2ccc3c(c2)CCO3)cc1 | 0 | 0 | 0 | 0 | 73.8 | 0
COc1ccc(/C=c2\s/c(=C(/C#N)C(=O)NCc3ccco3)n(-c3ccccc3)c2=O)cc1 | 0 | 0 | 0 | 0 | 0 | 0
CC(C)(C)c1ccc(-c2cn(-c3ccc(Br)cc3)c3[n+]2CCCS3)cc1 | 0 | 0 | 31 | 0 | 0 | 0
Cc1ccc(C)c(NC(=S)NCCN(C2CCCCC2)C2CCCC2)c1 | 0 | 0 | 0 | 0 | 0 | 96.6
CN(C)c1ccc(N=c2sc3ccccc3n2C)cc1 | 0 | 0 | - | 0 | 0 | 38[fluorescence artefact?]
COc1ccccc1N=c1oc2cc(O)ccc2cc1C(=O)NCC1CCCO1 (stereo not drawn) | 0 | 72 | - | 0 | 0 | 0
CCCCc1cc(=O)oc2c(CN(CC)CC)c(O)c(Cl)cc12 | 0 | 154.6 | - | 0 | 0 | 0
Nc1c(C(=O)NCC2CCCO2)sc2nc3c(c(-c4ccco4)c12)CC/C3=C\c1ccco1 (stereo not drawn) | 0 | 88.3 | 0 | 0 | 0 | 0
O=S(=O)(Nc1ccccc1N1CCCCC1)c1ccc(F)cc1 | 0 | 0 | 0 | 3.2 | 0 | 0
C#CCn1c(=NC(=O)c2ccc(Br)s2)sc2cc(NC(C)=O)ccc21 | 0 | 0 | 0 | 0 | 70.8[fluorescence artefact?] | 0
COc1ccc(/C=N/NC(=O)CC(=O)NCc2cccnc2)c(OC)c1 | 0 | 0 | 0 | 0 | 0 | 0
COCCn1nnnc1C(c1ccc(OC)cc1)N1CCC(C)CC1 (stereo not drawn) | 0 | 0 | - | 0 | 0 | 0
COc1ccc(F)cc1C(=O)C1CCCN(C(=O)c2cccc(N(C)C)c2)C1 (stereo not drawn) | 0 | 0 | 0 | 0 | 0 | 0
O=C(CCC1CCCN(Cc2ccc3c(c2)CCO3)C1)NCc1ccc(F)c(F)c1 (stereo not drawn) | 0 | 0 | 0 | 0 | 0 | 0
COC(=O)/C=C/C(=O)N1CCN(c2ccccc2C)CC1 | 0 | 0 | 0 | 0 | 0 | 42[fluorescence artefact?]
CN(C)CCCNc1cc(C(C)(C)C)nc2c(-c3ccc(Cl)cc3)cnn12 | 0 | 0 | 0 | 0 | 78.9 | 35.9
COc1ccc(CCn2c(O)cc3nn(-c4nc5ccccc5s4)c(=O)c-3c2C)cc1 | 0 | 68 | 0 | 0 | 0 | 0
O=C(CN1CCOCC1)NNc1c2ccccc2nc2ccccc12 | 0 | 0 | 0 | 0 | 0 | 0
CC1=NOC(=O)/C1=C\c1ccc(-c2cccc(Cl)c2)o1 | 0 | 0 | - | 0 | 0 | 0
c1ccc(Cn2ncc3c(N4CCCCC4)ncnc32)cc1 | 0 | 0 | - | 0 | 74 | 0
SMILES | p97 inhibitor | Hck Nef HTS | Calb biofilm kill | PERK inhibitor | 14-3-3 Bad PPI | eIF4E-4G inh
Cc1cccc(NC(=O)c2c(O)c3cccc4c3n(c2=O)CC4)c1 | 0 | 0 | - | 0 | - | -
COc1cccc2sc(Nc3nc(-c4ccncc4)cs3)nc12 | 0 | 0 | 0 | 0 | 0 | 0
CS(=O)(=O)c1nc2c(cc1C#N)CCCC2 | 0 | 0 | 0 | 0 | 0 | 0
CCN1CCN(Cc2ccc(NC(=O)c3ccc(C)c(NC(=O)C(=O)c4c[nH]c5ccccc45)c3)cc2C(F)(F)F)CC1 | - | 0 | 0 | - | 0 | 0
Nc1nc(-c2c(Cl)cccc2Cl)no1 | 0 | 0 | 0 | 0 | 0 | 0
CCCCC(=O)Nc1nn(CC(C)C)c2nc3ccccc3cc12 | 0 | 0 | - | 0 | 82 | 0
CCCc1nn(C)c(C(N)=O)c1[N+](=O)[O-] | 0 | 0 | 0 | 0 | 0 | 0
Cn1nc(C(F)(F)F)c(-c2ccccc2)c1NC(=O)CCC(=O)O | 0 | 0 | 0 | 3.5 | 0 | 0
CCN1/C(=C/c2ccc3cc(C)ccc3[n+]2CC)Sc2cc(C)c(C)cc21 | 0 | 0 | 32.3 | 0 | 0 | 0
O=C(CCc1ccccc1)N1CCN(c2ccc([N+](=O)[O-])cc2)CC1 | 0 | 0 | 0 | 0 | 0 | 0
COCCn1nnnc1C(c1ccc(Cl)cc1)N1CCSCC1 (stereo not drawn) | 0 | 0 | - | 0 | 75 | 0
Nc1ccc2nc(CN3CCOCC3)[nH]c2c1 | 0 | 0 | - | 0 | 90.8 | 0
Cc1cc(C)c2c(n1)nn1c(NCCOCCO)cc(C)nc21 | 0 | 50.8 | - | 0 | 0 | 0
O=[N+]([O-])c1ccc(N2CCCC2)cc1NC1CC1 | 0 | 0 | 0 | 0 | 0 | 0
Cc1nnc2sc(-c3ccc(NC(=O)c4ccc(-c5ccc(Cl)cc5Cl)o4)cc3)nn12 | 0 | 86.7 | - | 0 | - | -
CCCOC(=O)CCCN1C(=O)/C(=C2\SC(=S)N(CCCC(=O)OCCC)C2=O)SC1=S | 0 | 0 | 0 | 3.4 | 0 | 0
CC1CC(C)(C)NC(=S)N1CCC(=O)N1CCc2ccccc21 (stereo not drawn) | 0 | 0 | 0 | 0 | 0 | 0
CC1=NN(C(=O)COc2ccccc2C)C(O)(c2ccc(Cl)cc2)C1 (stereo not drawn) | 0 | 0 | 0 | 0 | 0 | 0
CC(C)(C)C(=O)N1CCC(O)(CS(=O)(=O)Cc2ccccc2)CC1 | 0 | 0 | 0 | 0 | 0 | 0
CC1CC(C)CN(C(=O)C2CCCN(S(=O)(=O)c3cnc[nH]3)C2)C1 (stereo not drawn) | 0 | 0 | 0 | 0 | 0 | 0
COc1ccc2cc(CN(CC3CCCO3)S(=O)(=O)c3ccccc3Cl)c(=O)[nH]c2c1 (stereo not drawn) | 0 | 0 | - | 0 | 0 | 0
COCCn1nnnc1C(c1ccccc1OC)N1CCN(c2ccccc2F)CC1 (stereo not drawn) | 0 | 0 | - | 0 | 74 | 0
O=C(CCCSc1ccccc1)Nc1nc(-c2ccco2)c(-c2ccco2)s1 | 0 | 0 | 0 | 0 | 0 | 0
N#Cc1cc2c(=O)n3ccccc3nc2n(CCCN2CCOCC2)c1=O | 0 | 149.2 | - | 0 | 0 | 0
COc1cc(CNCc2ccccn2)ccc1OCc1cccc(Cl)c1 | 0 | 0 | - | 0 | 87.8 | 0
SMILES | p97 inhibitor | Hck Nef HTS | Calb biofilm kill | PERK inhibitor | 14-3-3 Bad PPI | eIF4E-4G inh
CCC(C)NC(=O)CN(c1ccc(Cl)c(Cl)c1)S(C)(=O)=O (stereo not drawn) | 0 | 0 | 0 | 0 | 0 | 0
CCOC(=O)C(=O)NNc1ccc(F)cc1 | 0 | 0 | 0 | 0 | 0 | 30.6
O=C(O)c1cccnc1Sc1ccccc1Cl | 0 | 0 | 0 | 3.2 | 0 | 0
Cc1ccc2nc3c(cc(C#N)c(=O)n3-c3nccs3)c(=O)n2c1 | 0 | 184.9 | - | 0 | 0 | 0
CCc1ccc(NC(=O)CSc2nc3ccccc3c(=O)n2CCCN2CCC(C)CC2)cc1 | 0 | 0 | 0 | 0 | 0 | 0
CCOC(=O)c1ccc2c(c1)nc(SCC(=O)c1cc3ccccc3o1)n2CC | 0 | 0 | - | 0 | 0 | 40.4
C=CCN1c2ccccc2[C@]23C[C@@H](C(=O)OC)N(C(=O)c4cccs4)C2=NC(C(=O)OC)=C(C(=O)OC)[C@H]13 | - | 0 | 0 | - | 0 | 0
CNC(=O)c1cc2c(=O)n3cccc(C)c3nc2n(C(C)C)c1=N | 0 | 172.4 | - | 0 | 0 | 0
CC1=Nc2ccc(C)cc2/C1=C/c1c(N)n2c(S(=O)(=O)C(C)C)nsc2nc1=O | 0 | 0 | 0 | 0 | 0 | 0
